In ChEMBL document CHEMBL4406829, “Synthesis and in vitro evaluation of piperazinyl-ureido sulfamates as steroid sulfatase inhibitors” (Eur J Med Chem, 2019):

Key:
[1] = molecular target: T1, Steryl-sulfatase (Homo sapiens) (UniProt P08842); assay: Inhibition of steroid sulfatase in human JEG3 cell lysates assessed as residual activity at 10 uM using [3H] E1S as substrate after 1 hr by scintillation spectrometry analysis relative to control; values are per cent of control; conditions: Lysate
T1 sequence (whole entry): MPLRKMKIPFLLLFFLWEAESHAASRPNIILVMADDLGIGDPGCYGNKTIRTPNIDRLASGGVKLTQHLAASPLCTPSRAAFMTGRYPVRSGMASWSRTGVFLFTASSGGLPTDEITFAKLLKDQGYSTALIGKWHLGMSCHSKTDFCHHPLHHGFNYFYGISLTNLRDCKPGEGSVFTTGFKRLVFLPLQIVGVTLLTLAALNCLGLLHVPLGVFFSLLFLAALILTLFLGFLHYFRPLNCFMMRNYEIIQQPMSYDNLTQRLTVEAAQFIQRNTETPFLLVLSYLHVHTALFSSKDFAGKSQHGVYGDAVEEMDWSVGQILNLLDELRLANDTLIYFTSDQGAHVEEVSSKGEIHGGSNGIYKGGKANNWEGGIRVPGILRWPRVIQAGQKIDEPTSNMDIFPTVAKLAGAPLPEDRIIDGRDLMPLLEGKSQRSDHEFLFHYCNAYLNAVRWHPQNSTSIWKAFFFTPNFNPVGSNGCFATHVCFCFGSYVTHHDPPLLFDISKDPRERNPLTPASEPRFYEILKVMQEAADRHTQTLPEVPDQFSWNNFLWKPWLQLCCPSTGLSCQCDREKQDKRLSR

[2] = molecular target: T2, Steryl-sulfatase (Homo sapiens, UniProt P08842); assay: Inhibition of steroid sulfatase in human JEG3 cell using [3H] E1S as substrate after 1 hr by scintillation spectrometry analysis
T2 sequence (P08842 whole entry): T1 sequence (whole entry)
Method in brief: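 JEG-3 (human placental choriocarcinoma) lysate at 125 μg protein/mL incubated 1 h with inhibitor (0.001–10 μM) and [3H]E1S adjusted to 20 μM with unlabelled E1S. Estrone product was extracted with toluene, and [14C]E1 was used to correct for losses. Read-out was 3H/14C scintillation counting. IC50 from activity with and without inhibitor; mean ± S.D., n = 3.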

| residual activity [1] [%] | IC50 [2] [nM] | Compound |
| --- | --- | --- |
| 25.4 |  | CCCCCCCCCCN1CCN(C(=O)Nc2ccc(OS(N)(=O)=O)c(Cl)c2)CC1 |
| 44.3 |  | NS(=O)(=O)Oc1ccc(NC(=O)N2CCN(c3nccc(-c4cccc(C(F)(F)F)c4)n3)CC2)cc1 |
| 12.4 | 43.7 | CCCCCCCCN1CCN(C(=O)Nc2ccc(OS(N)(=O)=O)cc2)CC1 |
| 93.5 |  | NS(=O)(=O)Oc1ccc(NC(=O)N2CCN(c3ccc(F)cc3)CC2)cc1 |
| 23 | 1230 | NS(=O)(=O)Oc1ccc(NC(=O)N2CCN(c3ccc(Cl)c(Cl)c3)CC2)cc1 |
| 7.1 | 5.1 | NS(=O)(=O)Oc1ccc(NC(=O)N2CCN(c3ccc(Cl)cc3)CC2)cc1F |
| 65.9 |  | NS(=O)(=O)Oc1ccc(NC(=O)N2CCN(c3nccc(-c4ccccc4)n3)CC2)cc1 |
| 11.4 | 8.8 | CCCCCCCCN1CCN(C(=O)Nc2ccc(OS(N)(=O)=O)c(F)c2)CC1 |
| 110 |  | NS(=O)(=O)Oc1ccc(NC(=O)N2CCN(c3ccc(Cl)cc3)CC2)cc1Cl |
| 14.9 | 94 | NS(=O)(=O)Oc1ccc(NC(=O)N2CCN(c3ccc(Cl)cc3)CC2)cc1 |
| 102 |  | CCCCCCCCCCN1CCN(C(=O)Nc2ccc(OS(N)(=O)=O)cc2Cl)CC1 |

Second part, the molecule before the results:

| Compound | residual activity [1] [%] | IC50 [2] [nM] |
| --- | --- | --- |
| Cc1cccc(N2CCN(C(=O)Nc3ccc(OS(N)(=O)=O)cc3)CC2)c1 | 10.4 |  |
| COc1ccc(-c2ccnc(N3CCN(C(=O)Nc4ccc(OS(N)(=O)=O)cc4)CC3)n2)cc1 | 7.9 |  |
| CCCCCCCN1CCN(C(=O)Nc2ccc(OS(N)(=O)=O)cc2)CC1 | 27.7 | 1690 |
| NS(=O)(=O)Oc1ccc(NC(=O)N2CCN(c3nccc(-c4cc5ccccc5o4)n3)CC2)cc1 | 4.7 | 139 |
| Cc1ccccc1N1CCN(C(=O)Nc2ccc(OS(N)(=O)=O)cc2)CC1 | 47.9 |  |
| Cc1cccc(N2CCN(C(=O)Nc3ccc(OS(N)(=O)=O)c(Cl)c3)CC2)c1C | 15.1 | 17 |
| COc1cc(-c2ccnc(N3CCN(C(=O)Nc4ccc(OS(N)(=O)=O)cc4)CC3)n2)cc(OC)c1OC | 19 |  |
| NS(=O)(=O)Oc1ccc(NC(=O)N2CCN(Cc3cc4ccccc4o3)CC2)cc1 | 20.2 |  |
| NS(=O)(=O)Oc1ccc(NC(=O)N2CCN(c3ccc(Cl)cc3)CC2)c(F)c1 | 108 |  |
| Cc1cccc(-c2ccnc(N3CCN(C(=O)Nc4ccc(OS(N)(=O)=O)cc4)CC3)n2)c1 | 26.7 |  |
| CCCCCCCCN1CCN(C(=O)Nc2ccc(OS(N)(=O)=O)c(Cl)c2)CC1 | 13.9 | 18.9 |
| NS(=O)(=O)Oc1ccc(NC(=O)N2CCN(Cc3ccccc3)CC2)cc1 | 18.7 |  |
| COc1ccc(-c2ccnc(N3CCN(C(=O)Nc4ccc(OS(N)(=O)=O)cc4)CC3)n2)cc1OC | 60.7 |  |
| COc1ccc(N2CCN(C(=O)Nc3ccc(OS(N)(=O)=O)cc3)CC2)cc1 | 37 |  |
| Cc1cccc(N2CCN(C(=O)Nc3ccc(OS(N)(=O)=O)cc3)CC2)c1C | 5.9 | 66 |
| CCCCCCCCCCN1CCN(C(=O)Nc2ccc(OS(N)(=O)=O)c(F)c2)CC1 | 15.2 |  |
| CCCCCCCCCCN1CCN(C(=O)Nc2ccc(OS(N)(=O)=O)cc2F)CC1 | 7.8 |  |
| NS(=O)(=O)Oc1ccc(NC(=O)N2CCN(c3nccc(-c4cccc(Br)c4)n3)CC2)cc1 | 39.4 |  |
| CCCCCCCCN1CCN(C(=O)Nc2ccc(OS(N)(=O)=O)cc2F)CC1 | 29.6 |  |
| CCCCCCCCCCN1CCN(C(=O)Nc2ccc(OS(N)(=O)=O)cc2)CC1 | 3.5 | 33.2 |
| COc1cccc(N2CCN(C(=O)Nc3ccc(OS(N)(=O)=O)cc3)CC2)c1 | 26.3 |  |
| NS(=O)(=O)Oc1ccc(NC(=O)N2CCN(c3ccccc3)CC2)cc1 | 16.9 |  |
| CCCCCCCCN1CCN(C(=O)Nc2ccc(OS(N)(=O)=O)cc2Cl)CC1 | 71.6 |  |
| Cc1cccc(N2CCN(C(=O)Nc3ccc(OS(N)(=O)=O)cc3F)CC2)c1C | 109 |  |
